{"data": "Experimental data pooled from the literature", "ALDH1A1": "Aldehyde dehydrogenase 1A1 (ALDH1A1, Homo sapiens, UniProt P00352)", "ALOX15": "Polyunsaturated fatty acid lipoxygenase ALOX15 (ALOX15, Homo sapiens, UniProt P16050)", "note": "Each line is one published result; the experiments were not run side by side."}
{"SMILES": "CC(=O)N[C@H]1[C@H](O[C@H]2[C@H](O)[C@@H](NC(C)=O)C(O)O[C@@H]2CO)O[C@H](CO)[C@@H](O[C@@H]2O[C@H](CO)[C@@H](O)[C@H](O)[C@H]2NC(C)=O)[C@@H]1O (some centres unmarked)", "target": "MB (Equus caballus, UniProt P68082)", "test": "binding", "endpoint": "Kd", "value": "~346 µM"}
{"SMILES": "COC(=O)C(C)n1nc(Cn2cc3cc(OCCF)c(Cl)cc3n2)c2ccccc2c1=O (racemic)", "target": "Sphingosine 1-phosphate receptor 1 (S1PR1, Homo sapiens, UniProt P21453)", "test": "ligand displacement, radioligand", "setting": "cell membranes", "endpoint": "IC50", "value": "> 1 µM"}
{"SMILES": "OC[C@H]1O[C@@H](Oc2ccc(O)c3cccc(O)c23)[C@H](O)[C@@H](O)[C@@H]1O", "target": "ALDH1A1", "test": "enzyme activity, inhibitor, fluorescence", "endpoint": "IC50", "value": "< 10 µM"}
{"SMILES": "COc1nc(-c2cccc(-c3ccccc3)c2C)ccc1CNCCNC(=O)CCCCCCCCCCC(=O)N1CCN(CCNC(=O)c2cc3c(=O)n4cccc(C)c4nc3n(CCc3cccs3)c2=N)CC1", "target": "Programmed cell death 1 ligand 1 (CD274, Homo sapiens, UniProt Q9NZQ7)", "test": "binding, BLI", "endpoint": "Kd", "value": "0.452 µM"}
{"SMILES": "O=c1[nH]c(=O)c(Cc2cccc(C(F)(F)F)c2)c([C@H]2CC[C@H](c3ccccc3)CC2)[nH]1", "target": "Solute carrier family 22 member 1 (SLC22A1, Homo sapiens, UniProt O15245)", "test": "transporter uptake, inhibitor", "endpoint": "IC50", "value": "> 1 µM"}
{"SMILES": "NC/C(=C\\F)COc1cccc(Cn2c(=S)[nH]c(=O)c3[nH]cnc32)c1", "target": "Thyroid peroxidase (Homo sapiens, UniProt P07202)", "test": "enzyme activity, inhibitor", "endpoint": "IC50", "value": "13 µM"}
{"SMILES": "COc1nc2ccc(Br)cc2cc1[C@@H](c1ccccc1)[C@@](O)(CCN(C)C)c1cccc2ccccc12", "target": "ALDH1A1", "test": "enzyme activity, inhibitor, fluorescence", "endpoint": "IC50", "value": "< 10 µM"}
{"SMILES": "[C-]#[N+]CCOCCOc1ccc2c(-c3ccccc3C(=O)OCC)c3ccc(=O)cc-3oc2c1", "target": "ALOX15", "test": "enzyme activity, inhibitor, absorbance", "endpoint": "IC50", "value": "20.8 µM"}
{"SMILES": "OC[C@H]1OC(O)[C@H](O)[C@@H](O)[C@@H]1O (some centres unmarked)", "target": "Spliceosome RNA helicase DDX39B (DDX39B, Homo sapiens, UniProt Q13838)", "test": "binding, MST", "endpoint": "Kd", "value": "1860 µM"}
{"SMILES": "CNC(=O)[C@H](Cc1c[nH]c2ccccc12)NC(=O)[C@@H](CC(=O)NO)CC(C)C", "target": "Matrilysin (MMP7, Homo sapiens, UniProt P09237)", "test": "enzyme activity, inhibitor", "endpoint": "IC50", "value": "0.00294 µM"}
{"SMILES": "O=C1OC2(c3ccc(O)cc3Oc3cc(O)ccc32)c2ccccc21", "target": "ALOX15", "test": "enzyme activity, inhibitor, absorbance", "endpoint": "IC50", "value": "44.8 µM"}
